Insulin prom act: TRM-6 insulin promoter activation; AID 1296; TRM-6 cells, insulin promoter eGFP reporter, imaging; plate-scaled: unstimulated 0, stimulated control 100; hit rate 0.81% among 130,000; activation, % at 2 µM;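 active = activation at 2 µM above a set limit, confirmed on inspection of the cell images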;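 also: share of cells whose green reporter signal exceeds an intensity cutoff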
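System: human fetal islet-derived TRM-6 cells with tamoxifen-inducible insulin promoter–eGFP reporter; input: seeding density of 1,000 cells per well; buffer or medium: Low-glucose (5.5 mM) medium with tamoxifen; incubation: compound exposure 48 h, 37 °C; measured by: high-content imaging of fixed cells with Hoechst nuclear stain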
* marks the source's active call; other numbers are inactive results. This is one part of a sample in which hits are shown more often than they occur.

SMILES | Insulin prom act
C=CCn1cc(C(=O)N2CCc3ccccc3C2)c(=O)c2cc(S(=O)(=O)N(CC)CC)ccc21 | 400*
COC(=O)c1ccc(NS(=O)(=O)c2ccc(SC)cc2)cc1 | 730*
Cc1ccc(C(=O)N/C(N)=N/c2nc3ccccc3o2)cc1 | -4
CCOc1ccc2sc(NS(=O)(=O)c3ccc(OC)c(OC)c3)nc2c1 | -8
O=C(c1ccc(S(=O)(=O)Cc2ccccc2F)c([N+](=O)[O-])c1)N1CCCC1 | 0
CC(=O)n1c(Cl)c(NC(=O)CCl)c2ccccc21 | 4
Cc1ccc(C(=O)NC(=C(Cl)Cl)S(=O)(=O)c2ccc(Cl)cc2)cc1 | 129
CC1CCN(C(=O)CSc2nnc(Cc3cccn3C)n2-c2ccc(F)cc2)CC1 | -71
CCCC(=O)Nc1ccc(Cl)c(NC(=O)C(C)(C)C)c1 | 790*
Cc1ccccc1Cn1c(=O)n(CC2CCC(C(=O)NCCc3ccccc3)CC2)c(=O)c2ccccc21 (stereo unspecified) | 0
O=C(O)C1C2CCC(O2)C1C(=O)NCc1ccc(Cl)cc1 (stereo unspecified) | -62
CC(C)N(C(=O)c1ccc2nc3c4ccccc4c4ccccc4c3nc2c1)C(C)C | 348
COc1ccc(S(=O)NC2CCCCC2)c(OC)c1C (stereo unspecified) | 8
Cc1nc(-c2cccc(NS(=O)(=O)c3cccc4ccccc34)c2)cs1 | -7
CC(=O)c1cnc(Nc2cccc(C)c2)s1 | -71
Cc1cc(NC(=O)c2cnn3c(C(F)(F)F)cc(-c4ccccc4)nc23)no1 | 429*
CC1(C)CC(=O)C=C(NC2=CC3OC(c4ccccc4)OCC3OC2=O)C1 (stereo unspecified) | -7
CC[n+]1c(C=C2C=C(C)OC(C)=C2)sc2ccccc21 | 809*
OCc1cc(-c2ccc(Cl)c(Cl)c2)on1 | -7
CCOC(=O)c1oc2ccc(CNC(C)(C)C)c(Cl)c2c1C | 431*
CCOC(=O)C1CCN(C(=O)/C=C/c2cccs2)CC1 | -6
COc1ccc(C)cc1NC(=O)C(NC(=O)c1cc(OC)c(OC)c(OC)c1)C(C)C (stereo unspecified) | 433*
O=C(N/N=C/c1cc([N+](=O)[O-])c(N2CCOCC2)cc1N1CCOCC1)c1cccnc1 | -69
CSC(=NC#N)N1CCN(c2cccc(Cl)c2)CC1 | 0
COc1ccc2[nH]c3c(NCCC4=CCCCC4)ncnc3c2c1 | -65
SMILES | Insulin prom act
Cc1nn(-c2ccccc2)c(C)c1/C=N/NC(=O)CSc1nnc(SCc2ccccc2Cl)s1 | 167
O=S(=O)(c1cccc(S(=O)(=O)N2CCC(Cc3ccccc3)CC2)c1)N1CCOCC1 | 3
CCN(CC)S(=O)(=O)c1ccc2c3c(cccc13)C(=O)N2 | -71
O=C(O)CSCCOc1ccc(OCCSCC(=O)O)cc1 | -7
COc1ccc(C2C(C#N)=C(N)Nc3onc(C(C)(C)C)c32)c(OC)c1 (stereo unspecified) | -3
Cc1nn(C)c(Oc2cccc(Cl)c2)c1C(=O)Nc1ccc(F)cc1 | -3
O=[N+]([O-])c1cc(CN2CCN(c3ccccc3)CC2)c(O)c2ncccc12 | 330*
CCOC(=O)c1cc(C)n(CCc2ccccc2)c1C | -3
CN(CC(=O)Nc1ccc(S(=O)(=O)N2CCCC2)cc1)CC(=O)Nc1cccc(F)c1 | 220*
Cc1c(C)c2ccc(OS(C)(=O)=O)c(C)c2oc1=O | 0
COc1cc(SC)ccc1C(=O)OC(C)C(=O)NC1CCCC1 (stereo unspecified) | 0
CCOc1ccc(N2C(=O)CC(SCC(=O)O)C2=O)cc1 (stereo unspecified) | 7
Cc1ccc(OCC(=O)Nc2ccc(N3CCCC3)cc2)cc1C | 163*
O=C(NCc1ccccc1C(F)(F)F)C12CN(Cc3ccccc3)CC1C(c1ccc([N+](=O)[O-])cc1)=NO2 (stereo unspecified) | -5
O=C(Nc1ccnc(-c2ccncc2)n1)c1ccc(F)cc1 | 340*
Cc1ccccc1N(CC(N)=O)S(C)(=O)=O | -10
CNC(=S)/N=C/NOCc1ccc(Cl)cc1Cl | 4
COc1ccc(O[C@H]2C=C[C@@H](c3ccccc3)O[C@@H]2CO/N=C(\C)CCN2CCCCc3nc(C)c(C)cc32)cc1 | 105
O=C(COC(=O)C1CCCCC1)Nc1ccccc1OC(F)F | 122
C=CCc1cc(C=O)cc(OC)c1OCc1c(Cl)cccc1Cl | 10
C/C(=N\NC(=O)c1sccc1-n1cccc1)c1cccs1 | 0
COc1ccccc1N1CCN(S(=O)(=O)c2ccc3c4c(cccc24)C(=O)N3C)CC1 | 7
Clc1cccc(N2CCN(c3nnnn3-c3ccccc3)CC2)c1 | 7
O=CN1CCN(C(=O)c2ccc(-c3nc4ccccc4s3)s2)CC1 | 7
CN(C)S(=O)(=O)c1ccc(C(=O)OCCn2cnc3c2c(=O)n(C)c(=O)n3C)cc1 | 7
SMILES | Insulin prom act
O=C(Cc1ccc(Br)cc1)N1CCN(c2ccccc2)CC1 | 467*
CC(=O)/C=C1\SC(CC(=O)O)C(=O)N1c1ccccc1 (stereo unspecified) | -5
CN=C1NN=C(c2cc(C)n(-c3ccc(Cl)cc3)c2C)CS1 | 8
CCc1ccc(NC(=O)Cc2ccc(OC)cc2)cc1 | -3
C/C(=N\NC(=O)COc1ccc(C(C)(C)C)cc1)c1ccc(N2CCOCC2)cc1 | 0
CCOC(=O)N1CCN(C(=O)Cc2cccs2)CC1 | 7
CCCn1c(CN(C)Cc2ccccc2)nc2c1c(=O)n(C)c(=O)n2C | 0
O=C(OCC(=O)c1c[nH]c2ccccc12)c1cc2ccccc2cc1O | 0
CN1CCN(S(=O)C23CC4CC(CC(C4)C2)C3)CC1 (stereo unspecified) | 488*
CC1(C(=O)O)Oc2cccnc2NC1=O (stereo unspecified) | 409*
COc1cc(/C=C(\NC(C)=O)C(=O)Nc2cccc(O)c2)ccc1OC(C)=O | 0
CCOC(=O)c1cc(C)n(CCCN2CCOCC2)c1C | 86*
CN(C)c1nnc(-c2ccc(Cl)cc2)o1 | -6
CCN1CCN(S(=O)(=O)c2ccc(Br)s2)CC1 | -93
CCCSc1nnc(Cn2c(=O)sc3ccccc32)n1C | -25
COc1ccc(CNC(=O)CN2C(=O)NC3(CCCCCC3)C2=O)cc1OC | 244*
O=C1OC(N2CCN(C(=O)C3CCCO3)CC2)c2ccccc21 (stereo unspecified) | 173*
Cc1cccc(OCc2nnc(NC(=O)c3cccs3)s2)c1 | 6
Cc1cc(C)n(C2CC(=O)N(c3ccccc3)C2=O)n1 (stereo unspecified) | 8
CCOC(=O)C1CCCN(C(=O)c2cc(-c3ccccc3)on2)C1 (stereo unspecified) | 32
CN=c1sc2ccccc2n1CC(O)COCc1ccco1 (stereo unspecified) | -7
O=C(NCCc1ccccc1)c1oc2ccccc2c1COc1ccccc1 | 80*
O=C(Nc1ccc(OCC(F)(F)C(F)F)cc1)c1ccncc1 | -6
O=C(CCn1c(=O)oc2ccccc21)N1CCN(c2ccccc2Cl)CC1 | 128
O=C(CN1C(=O)c2cccc3cccc(c23)C1=O)N1CCOCC1 | -8
Cc1nnc(NC(=O)c2cccc(S(=O)(=O)N3CCOCC3)c2)s1 | -6
N#CC1=C(N)C(C#N)(C#N)C(c2cccnc2)C2CN(C(=O)OCc3ccccc3)CC=C12 (stereo unspecified) | 115
O=C(COc1cccc(Cl)c1)Nc1ccc(N2CCOCC2)cc1 | 0
COc1ccccc1CC(=O)Nc1cccc2c1CCCC2 | 8
CCOc1ccc(C(=O)N(Cc2ccc(OC)cc2)Cc2cc3cc(OC)ccc3[nH]c2=O)cc1 | -9

Bioassay records as filed in PubChem BioAssay.
